Data on one compound can be found in article PMC5318329 (Drugs in R&D, 2016).

One data set deals with C-reactive protein (CRP). The settings on record: later time points (e.g. 72 h post dose), all dilmapimod dose levels; cited from earlier work.
The format of data set [1] is in vivo, human. The method, boiled down: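 Non-head-injury trauma patients randomised within 24–26 h of injury; daily IV infusion over 4 h or 24 h for 3 days. Plasma sampled pre-dose and serially after the first and third doses. Protein precipitation, then HPLC–MS/MS (LLOQ 0.1 ng/mL, ULOQ 100 ng/mL); NQ set missing, outliers excluded. NONMEM mixed-effects three-compartment model with first-order elimination; BMI power covariate centred at 27.4 kg/m2.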

Another data set relates to IL-6. The note with it: cited from earlier work.
The format of data set [2] is in vivo, human. The settings on record: intravenous infusion up to 10 mg, 3 consecutive days.
[3] abbreviates: final three-compartment population PK model, IV infusion.
[4] abbreviates: power model, covariate centred to population mean 27.4 kg/m^2.

`Cc1cc(F)ccc1-c1nc(NC(CO)CO)nc2c1ccc(=O)n2-c1c(F)cccc1F` [Dilmapimod]: the “CRP levels relative to placebo (exploratory analyses)” value in the data set with C-reactive protein (CRP) is “trend of lower levels of CRP”. Moreover, the “Dose proportionality of plasma concentration” value in data set [1] (IV infusion 3, 7.5 mg over 4 h, 7.5, 10 mg over 24 h) was “increased approximately proportionally to the increase in dose”. Besides, in data set [1] (calculated based on typical value of CL, Vc, V2, V3, Q1 and Q2), the Terminal half-life is recorded as 16 h. In addition, in data set [1] (setting [3]), the “Q1 (inter-compartmental clearance), typical value” amounted to 28.2 L/h; the “Q2 (inter-compartmental clearance), typical value” stood at 5.7 L/h; the “V2 (volume of distribution of peripheral compartment), typical value” was 35.9 L; the “V3 (volume of distribution of peripheral compartment), typical value” came to 115.6 L. Besides, in data set [1] (setting [3]), the “Vc (volume of distribution of the central compartment), typical value” is given as 8.1 L. Besides, the “Clearance lower than in typical patient” value in data set [1] (patients with BMI of 23 kg/m^2 (mean - SD) vs typical patient (27.4 kg/m^2)) is “about 21%”. In data set [1] (patients with BMI of 32 kg/m^2 (mean + SD) vs typical patient (27.4 kg/m^2)), the “Clearance higher than in typical patient” value is listed as ~23%. Also, in data set [1] (setting [4]), the “BMI covariate on CL (power model exponent)” value was found to be 1.36 and the “BMI covariate on Q2 (power model exponent)” value was determined as 2.42. For the same compound, in data set [1] (sum of Vc, V2 and V3 of the final population PK model), the “Vss (steady-state volume of distribution) = Vc + V2 + V3” value was 160 L. For the same compound, in the data set on IL-6 (24 h post dose, all dilmapimod dose levels), the “IL-6 levels relative to placebo (exploratory analyses)” value was “trend of lower levels of IL-6”. Also, the “Ratios of IL-6 relative to placebo” value in the data set with IL-6 (continuous infusion of 10 mg/24 h, up to 72 h post dose) is on record as “below 1”. Besides, in the data set with IL-6 (similar PK/PD modelling approach on IL-6 data), the “Overall effect of dilmapimod on IL-6 levels in PK/PD modelling” value is listed as “not revealed”. In addition, in data set [2], the Tolerability result is listed as “generally well tolerated”.
